Results from ChEMBL document CHEMBL1138349 (J Med Chem, 2007).
Values belong to the compound of their own block, whether it stands above or below them.

Assays:
[1] = biological target: T1, Muscarinic acetylcholine receptor M1 (Homo sapiens, UniProt P11229); experiment: Displacement of [N-methyl-3H]scopolamine from human recombinant muscarinic M1 receptor expressed in CHO cells; assay type: cell-based
T1 sequence (P11229 whole entry): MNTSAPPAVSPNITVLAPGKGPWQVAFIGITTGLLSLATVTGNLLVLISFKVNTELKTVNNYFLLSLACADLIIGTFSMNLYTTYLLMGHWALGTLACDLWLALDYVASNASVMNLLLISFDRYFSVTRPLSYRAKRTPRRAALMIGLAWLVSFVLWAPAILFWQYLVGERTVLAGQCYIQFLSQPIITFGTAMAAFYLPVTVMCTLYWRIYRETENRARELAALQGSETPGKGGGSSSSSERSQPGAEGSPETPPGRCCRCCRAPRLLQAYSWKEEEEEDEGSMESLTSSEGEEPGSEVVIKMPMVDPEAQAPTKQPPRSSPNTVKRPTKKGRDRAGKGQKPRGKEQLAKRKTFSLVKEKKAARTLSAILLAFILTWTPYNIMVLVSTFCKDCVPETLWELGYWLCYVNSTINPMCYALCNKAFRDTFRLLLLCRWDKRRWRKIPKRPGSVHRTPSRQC

hERG (KCNH2) = hERG (KCNH2) (Homo sapiens, UniProt Q12809); experiment: Inhibition of human hERG current at 1 uM
Chain of hERG (KCNH2) (Q12809 whole entry): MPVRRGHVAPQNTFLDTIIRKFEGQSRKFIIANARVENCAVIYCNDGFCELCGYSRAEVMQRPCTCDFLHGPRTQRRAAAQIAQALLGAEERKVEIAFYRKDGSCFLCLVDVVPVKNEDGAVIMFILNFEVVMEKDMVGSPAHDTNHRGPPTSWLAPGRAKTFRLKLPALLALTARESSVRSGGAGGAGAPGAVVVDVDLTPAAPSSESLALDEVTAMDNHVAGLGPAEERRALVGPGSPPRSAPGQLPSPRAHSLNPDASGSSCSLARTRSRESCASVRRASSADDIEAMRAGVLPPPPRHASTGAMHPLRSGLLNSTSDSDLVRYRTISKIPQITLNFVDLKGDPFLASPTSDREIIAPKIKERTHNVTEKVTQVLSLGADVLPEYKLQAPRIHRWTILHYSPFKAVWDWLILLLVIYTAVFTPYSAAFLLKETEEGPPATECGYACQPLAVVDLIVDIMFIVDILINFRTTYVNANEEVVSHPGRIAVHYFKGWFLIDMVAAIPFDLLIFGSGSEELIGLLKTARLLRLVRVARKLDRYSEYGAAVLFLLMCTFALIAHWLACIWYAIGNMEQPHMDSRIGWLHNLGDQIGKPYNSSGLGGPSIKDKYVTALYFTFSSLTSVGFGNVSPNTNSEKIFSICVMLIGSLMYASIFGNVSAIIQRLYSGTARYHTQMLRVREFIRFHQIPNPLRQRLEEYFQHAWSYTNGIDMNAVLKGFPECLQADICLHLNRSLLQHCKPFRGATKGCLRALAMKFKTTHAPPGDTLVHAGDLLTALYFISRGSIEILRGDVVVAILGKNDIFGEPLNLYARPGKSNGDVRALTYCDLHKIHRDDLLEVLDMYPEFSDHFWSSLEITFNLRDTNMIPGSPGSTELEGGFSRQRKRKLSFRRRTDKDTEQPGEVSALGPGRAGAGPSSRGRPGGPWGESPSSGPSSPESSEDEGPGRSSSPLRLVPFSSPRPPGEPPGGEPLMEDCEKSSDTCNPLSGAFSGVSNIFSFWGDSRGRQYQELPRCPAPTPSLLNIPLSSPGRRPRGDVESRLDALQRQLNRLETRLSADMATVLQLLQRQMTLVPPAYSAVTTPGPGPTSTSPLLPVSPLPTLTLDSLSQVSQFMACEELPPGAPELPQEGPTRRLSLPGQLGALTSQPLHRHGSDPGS

[2] = Dissociation constant, pKa corresponding to the protonation of the quinazoline; assay type: physicochemical
[3] = Distribution coefficient, log D at pH 7.4; assay type: physicochemical; settings: octanol/water
[4] = Volume of distribution at steady state in cynomolgus monkey at 5 mg/kg, po and 1.5 mg/kg, iv; assay type: ADME, organism-based, Macaca fascicularis; settings: in vivo, read-out: Vdss
Mus musculus [5] = experiment: Reduction in plasma glucose excursion in db/db C57BL/KSJ mouse at 1 mg/kg, po by oral glucose tolerance test; settings: read-out: Inhibition
Canis familiaris = experiment: Inhibition of plasma DPP4 activity in Beagle dog at 1 mg/kg, po after 7 hrs; settings: Canis lupus familiaris, read-out: Inhibition
[6] = Clearance in rat at 5 mg/kg, po and 5 mg/kg, iv; assay type: ADME, organism-based; settings: in vivo
[7] = Dissociation constant, pKa corresponding to the protonation of the primary amino group; assay type: physicochemical
[8] = Clearance in cynomolgus monkey at 5 mg/kg, po and 1.5 mg/kg, iv; assay type: ADME, organism-based, Macaca fascicularis; settings: in vivo
[9] = Total mean residence time in rat at 5 mg/kg, po; assay type: ADME, organism-based; design: dose 5 mg/kg, route oral; settings: in vivo
Rhesus monkey = experiment: Inhibition of plasma DPP4 activity in rhesus monkey at 1 mg/kg, po after 7 hrs; settings: Macaca mulatta, read-out: Inhibition
[10] = Volume of distribution at steady state in rat at 5 mg/kg, po and 5 mg/kg, iv; assay type: ADME, organism-based; settings: in vivo, read-out: Vdss
[11] = Oral bioavailability in cynomolgus monkey at 5 mg/kg; assay type: ADME, organism-based, Macaca fascicularis; settings: in vivo
[12] = Total mean residence time in cynomolgus monkey at 5 mg/kg, po; assay type: ADME, organism-based, Macaca fascicularis; design: dose 5 mg/kg, route oral; settings: in vivo
Mus musculus [13] = experiment: Inhibition of plasma DPP4 activity in db/db C57BL/KSJ mouse at 1 mg/kg, po after 30 mins of glucose administration; settings: 0.5 h, read-out: Inhibition
Mus musculus [14] = experiment: Reduction in plasma glucose excursion in db/db C57BL/KSJ mouse at 0.1 mg/kg, po by oral glucose tolerance test; settings: read-out: Inhibition
[15] = Aqueous solubility at pH 7.4; assay type: physicochemical; settings: buffer
Procedure, shortened: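 Solubility was measured in aqueous medium at physiological pH 7.4, using a crystalline modification of the free base.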

Rattus norvegicus = experiment: Inhibition of plasma DPP4 activity in Han Wistar rat at 1 mg/kg, po after 7 hrs; settings: read-out: Inhibition
[16] = Half life in cynomolgus monkey at 5 mg/kg, po; assay type: ADME, organism-based, Macaca fascicularis; design: dose 5 mg/kg, route oral; settings: in vivo
[17] = Oral bioavailability in rat at 5 mg/kg; assay type: ADME, organism-based; settings: in vivo
[18] = Half life in rat at 5 mg/kg, po; assay type: ADME, organism-based; design: dose 5 mg/kg, route oral; settings: in vivo

Compound: CC#CCn1c(N2CCC[C@@H](N)C2)nc2c1c(=O)n(CC(=O)c1ccccc1)c(=O)n2C
IC50 [1]: 6160 nM

Compound: CC#CCn1c(N2CCC[C@H](N)C2)nc2c1c(=O)n(CC(=O)c1ccccc1)c(=O)n2C
IC50 [1]: 1130 nM

Compound: CC#CCn1c(N2CCC[C@@H](N)C2)nc2c1c(=O)n(CC(=O)c1ccccc1OCC(=O)NC)c(=O)n2C
IC50 [1]: 1170 nM | residual activity at 1 µM (hERG (KCNH2)): 88%

Compound: CC#CCn1c(N2CCC[C@@H](N)C2)nc2c1c(=O)n(Cc1ccc(OC)cc1)c(=O)n2C
IC50 [1]: 518 nM | residual activity at 1 µM (hERG (KCNH2)): 51%

Compound: CC#CCn1c(N2CCC[C@@H](N)C2)nc2c1c(=O)n(Cc1nc(C)c3ccccc3n1)c(=O)n2C [LINAGLIPTIN]
pKa [2]: 1.9 | logD [3]: 0.4 | Vd [4]: 15.8 L/kg | inhibition in vivo at 1 mg/kg (Mus musculus [5]): 66% | inhibition in vivo at 1 mg/kg (Canis familiaris): > 70% | clearance [6]: 37.3 mL/min/kg | pKa [7]: 8.6 | clearance [8]: 15.8 mL/min/kg | MRT [9]: 14.3 h | inhibition in vivo at 1 mg/kg (Rhesus monkey): > 70% | IC50 [1]: 295 nM | Vd [10]: 5.4 L/kg | bioavailability [11]: 50.1% | MRT [12]: 17.4 h | inhibition in vivo at 1 mg/kg (Mus musculus [13]): 76% | inhibition in vivo at 0.1 mg/kg (Mus musculus [14]): 15% | solubility [15]: > 5000 µg/mL | inhibition in vivo at 1 mg/kg (Rattus norvegicus): > 70% | half-life [16]: 41.4 h | bioavailability [17]: 50.7% | half-life [18]: 35.9 h

Further lines, with some results ahead:

IC50 [1]: 50 nM
Compound: CC(C)=CCn1c(N2CCC[C@H](N)C2)nc2c1c(=O)n(CC(=O)c1ccccc1)c(=O)n2C

IC50 [1]: 25 nM
Compound: CC(C)=CCn1c(N2CCC[C@@H](N)C2)nc2c1c(=O)n(CC(=O)c1ccccc1)c(=O)n2C

IC50 [1]: 430 nM
Compound: CC#CCn1c(N2CCC[C@@H](N)C2)nc2c1c(=O)n(Cc1nc(C)cc3ccccc13)c(=O)n2C
residual activity at 1 µM (hERG (KCNH2)): 78%

IC50 [1]: 26 nM
Compound: CC(C)=CCn1c(N2CCC[C@H](N)C2)nc2c1c(=O)n(Cc1nccc3ccccc13)c(=O)n2C
residual activity at 1 µM (hERG (KCNH2)): 51%

IC50 [1]: 5 nM
Compound: CC(C)=CCn1c(N2CCC[C@@H](N)C2)nc2c1c(=O)n(Cc1nccc3ccccc13)c(=O)n2C
residual activity at 1 µM (hERG (KCNH2)): 51%
